Measured values: ChEMBL document CHEMBL2203081 (Bioorg Med Chem Lett, 2012)
Active and inactive are the calls of the source. The rule behind the calls is not given here.

Tests used:
[1] = biological target: BMP-2-inducible protein kinase (Homo sapiens) (UniProt Q9NSY1); test: Inhibition of BIKE assessed as residual activity at 10 uM relative to control
[2] = biological target: Serine/threonine-protein kinase PAK 5 (Homo sapiens) (UniProt Q9P286); test: Inhibition of PAK7 assessed as residual activity at 10 uM relative to control
Serine/threonine-protein kinase PAK 5 (Homo sapiens), sequence (Q9P286 whole entry, looked up): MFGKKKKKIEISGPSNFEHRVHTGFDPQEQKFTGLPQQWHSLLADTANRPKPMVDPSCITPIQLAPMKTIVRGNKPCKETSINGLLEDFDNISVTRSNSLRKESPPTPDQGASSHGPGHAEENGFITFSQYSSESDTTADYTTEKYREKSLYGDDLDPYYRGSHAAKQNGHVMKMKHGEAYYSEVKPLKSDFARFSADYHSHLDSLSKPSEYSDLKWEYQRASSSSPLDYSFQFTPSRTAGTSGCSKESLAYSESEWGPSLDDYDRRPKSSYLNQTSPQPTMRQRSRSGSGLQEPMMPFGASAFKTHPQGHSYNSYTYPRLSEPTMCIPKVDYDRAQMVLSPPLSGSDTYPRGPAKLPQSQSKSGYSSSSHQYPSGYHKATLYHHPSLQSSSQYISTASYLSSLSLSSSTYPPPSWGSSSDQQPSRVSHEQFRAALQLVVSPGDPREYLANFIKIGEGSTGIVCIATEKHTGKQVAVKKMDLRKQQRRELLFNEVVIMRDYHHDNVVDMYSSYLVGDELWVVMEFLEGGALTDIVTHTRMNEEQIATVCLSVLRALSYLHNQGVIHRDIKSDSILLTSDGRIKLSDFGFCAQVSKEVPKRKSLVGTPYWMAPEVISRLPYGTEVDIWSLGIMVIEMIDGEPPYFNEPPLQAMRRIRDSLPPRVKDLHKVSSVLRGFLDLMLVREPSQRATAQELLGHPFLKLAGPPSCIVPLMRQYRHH

[3] = biological target: Testis-specific serine/threonine-protein kinase 1 (Homo sapiens) (UniProt Q9BXA7); test: Inhibition of TSSK1 assessed as residual activity at 1 uM
Testis-specific serine/threonine-protein kinase 1 (Homo sapiens), sequence (Q9BXA7 whole entry): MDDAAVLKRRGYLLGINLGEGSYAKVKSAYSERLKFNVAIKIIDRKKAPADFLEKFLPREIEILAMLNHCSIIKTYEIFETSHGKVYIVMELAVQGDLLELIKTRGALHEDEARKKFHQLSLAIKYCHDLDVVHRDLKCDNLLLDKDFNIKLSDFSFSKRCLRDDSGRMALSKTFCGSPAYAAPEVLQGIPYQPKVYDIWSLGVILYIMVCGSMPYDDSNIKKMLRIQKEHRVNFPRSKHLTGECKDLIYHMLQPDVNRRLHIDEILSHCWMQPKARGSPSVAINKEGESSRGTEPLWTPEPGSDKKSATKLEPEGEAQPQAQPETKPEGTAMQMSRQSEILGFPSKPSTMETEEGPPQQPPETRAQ

[4] = biological target: Myotonin-protein kinase (Homo sapiens) (UniProt Q09013); test: Inhibition of DMPK assessed as residual activity at 10 uM relative to control
Myotonin-protein kinase (Homo sapiens), sequence (Q09013 whole entry): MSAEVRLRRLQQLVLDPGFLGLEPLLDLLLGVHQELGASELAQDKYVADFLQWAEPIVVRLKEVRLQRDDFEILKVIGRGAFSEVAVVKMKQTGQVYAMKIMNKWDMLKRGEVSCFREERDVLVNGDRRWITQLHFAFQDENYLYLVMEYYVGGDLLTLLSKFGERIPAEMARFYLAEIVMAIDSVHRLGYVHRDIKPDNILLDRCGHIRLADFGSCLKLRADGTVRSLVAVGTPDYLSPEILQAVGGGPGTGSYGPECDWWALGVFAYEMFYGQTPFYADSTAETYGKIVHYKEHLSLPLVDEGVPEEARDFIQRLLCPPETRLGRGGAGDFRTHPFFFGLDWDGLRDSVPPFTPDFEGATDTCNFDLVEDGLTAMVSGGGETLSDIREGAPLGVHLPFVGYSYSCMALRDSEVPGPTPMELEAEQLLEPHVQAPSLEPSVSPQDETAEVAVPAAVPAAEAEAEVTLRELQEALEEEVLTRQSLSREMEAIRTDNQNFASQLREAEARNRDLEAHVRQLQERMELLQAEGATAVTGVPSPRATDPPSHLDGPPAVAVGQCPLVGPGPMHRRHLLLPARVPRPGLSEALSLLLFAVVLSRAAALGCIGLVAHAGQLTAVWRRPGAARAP
In short: (§1)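 Competition kinase-binding assay (KINOMEscan) across a non-redundant panel of 329 kinases beyond the radiometric panel; residual binding expressed relative to control.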

[5] = biological target: MAP kinase-interacting serine/threonine-protein kinase 2 (Homo sapiens) (UniProt Q9HBH9); test: Inhibition of MKNK2 assessed as residual activity at 10 uM relative to control
MAP kinase-interacting serine/threonine-protein kinase 2 (Homo sapiens), sequence (Q9HBH9 whole entry, looked up): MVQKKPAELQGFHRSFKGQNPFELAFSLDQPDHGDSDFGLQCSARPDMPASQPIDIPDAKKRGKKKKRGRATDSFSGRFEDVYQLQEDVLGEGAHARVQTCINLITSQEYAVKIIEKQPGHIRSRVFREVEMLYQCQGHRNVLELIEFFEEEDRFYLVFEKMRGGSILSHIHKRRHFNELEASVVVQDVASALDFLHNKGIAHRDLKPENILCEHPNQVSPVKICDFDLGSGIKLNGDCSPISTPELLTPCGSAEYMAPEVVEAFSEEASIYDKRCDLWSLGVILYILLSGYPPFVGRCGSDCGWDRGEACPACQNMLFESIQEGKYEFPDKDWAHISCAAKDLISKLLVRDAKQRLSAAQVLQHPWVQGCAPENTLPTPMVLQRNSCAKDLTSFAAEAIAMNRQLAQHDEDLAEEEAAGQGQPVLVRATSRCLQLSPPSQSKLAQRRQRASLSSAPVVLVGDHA

Mus musculus [6] = test: Inhibition of LRRK2 in mouse assessed as inhibition of Ser935 autophosphorylation in brain at 100 mg/kg, ip by immunoblot method; type: functional, organism-based; design: dose 100 mg/kg
[7] = biological target: Serine/threonine-protein kinase pim-1 (Homo sapiens) (UniProt P11309); test: Inhibition of PIM1 assessed as residual activity at 1 uM
[8] = biological target: Ribosomal protein S6 kinase alpha-1 (Homo sapiens) (UniProt Q15418); test: Inhibition of RSK1 assessed as residual activity at 1 uM
[9] = biological target: Calcium/calmodulin-dependent protein kinase kinase 2 (Homo sapiens) (UniProt Q96RR4); test: Inhibition of CAMKKb assessed as residual activity at 1 uM
Calcium/calmodulin-dependent protein kinase kinase 2 (Homo sapiens), sequence (Q96RR4 2-588 limits assumed): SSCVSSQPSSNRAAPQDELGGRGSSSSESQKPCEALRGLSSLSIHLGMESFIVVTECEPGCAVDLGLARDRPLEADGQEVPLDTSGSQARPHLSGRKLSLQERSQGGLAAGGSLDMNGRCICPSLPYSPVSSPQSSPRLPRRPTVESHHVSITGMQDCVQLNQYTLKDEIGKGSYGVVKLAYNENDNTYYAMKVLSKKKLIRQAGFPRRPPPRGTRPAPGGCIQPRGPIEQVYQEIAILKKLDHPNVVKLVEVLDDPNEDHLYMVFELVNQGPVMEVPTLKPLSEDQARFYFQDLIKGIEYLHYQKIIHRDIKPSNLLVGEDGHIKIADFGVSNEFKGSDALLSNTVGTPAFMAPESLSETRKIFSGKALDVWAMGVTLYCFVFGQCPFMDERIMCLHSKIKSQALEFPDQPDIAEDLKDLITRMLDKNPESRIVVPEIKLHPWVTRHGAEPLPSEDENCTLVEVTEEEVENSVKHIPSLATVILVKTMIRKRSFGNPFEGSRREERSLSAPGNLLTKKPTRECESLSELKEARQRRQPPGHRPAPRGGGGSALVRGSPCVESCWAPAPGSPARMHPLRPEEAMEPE

[10] = biological target: Ribosomal protein S6 kinase alpha-5 (Homo sapiens) (UniProt O75582); test: Inhibition of MSK1 assessed as residual activity at 10 uM
[11] = biological target: Serine/threonine-protein kinase Nek6 (Homo sapiens) (UniProt Q9HC98); test: Inhibition of NEK6 assessed as residual activity at 10 uM relative to control
[12] = biological target: Dual specificity protein kinase CLK3 (Homo sapiens) (UniProt P49761); test: Inhibition of CLK3 assessed as residual activity at 10 uM relative to control; in short: as §1
[13] = biological target: T1, Ephrin type-B receptor 2 (Homo sapiens) (UniProt P29323); test: Inhibition of EPH-B2 assessed as residual activity at 1 uM
T1 sequence (whole entry): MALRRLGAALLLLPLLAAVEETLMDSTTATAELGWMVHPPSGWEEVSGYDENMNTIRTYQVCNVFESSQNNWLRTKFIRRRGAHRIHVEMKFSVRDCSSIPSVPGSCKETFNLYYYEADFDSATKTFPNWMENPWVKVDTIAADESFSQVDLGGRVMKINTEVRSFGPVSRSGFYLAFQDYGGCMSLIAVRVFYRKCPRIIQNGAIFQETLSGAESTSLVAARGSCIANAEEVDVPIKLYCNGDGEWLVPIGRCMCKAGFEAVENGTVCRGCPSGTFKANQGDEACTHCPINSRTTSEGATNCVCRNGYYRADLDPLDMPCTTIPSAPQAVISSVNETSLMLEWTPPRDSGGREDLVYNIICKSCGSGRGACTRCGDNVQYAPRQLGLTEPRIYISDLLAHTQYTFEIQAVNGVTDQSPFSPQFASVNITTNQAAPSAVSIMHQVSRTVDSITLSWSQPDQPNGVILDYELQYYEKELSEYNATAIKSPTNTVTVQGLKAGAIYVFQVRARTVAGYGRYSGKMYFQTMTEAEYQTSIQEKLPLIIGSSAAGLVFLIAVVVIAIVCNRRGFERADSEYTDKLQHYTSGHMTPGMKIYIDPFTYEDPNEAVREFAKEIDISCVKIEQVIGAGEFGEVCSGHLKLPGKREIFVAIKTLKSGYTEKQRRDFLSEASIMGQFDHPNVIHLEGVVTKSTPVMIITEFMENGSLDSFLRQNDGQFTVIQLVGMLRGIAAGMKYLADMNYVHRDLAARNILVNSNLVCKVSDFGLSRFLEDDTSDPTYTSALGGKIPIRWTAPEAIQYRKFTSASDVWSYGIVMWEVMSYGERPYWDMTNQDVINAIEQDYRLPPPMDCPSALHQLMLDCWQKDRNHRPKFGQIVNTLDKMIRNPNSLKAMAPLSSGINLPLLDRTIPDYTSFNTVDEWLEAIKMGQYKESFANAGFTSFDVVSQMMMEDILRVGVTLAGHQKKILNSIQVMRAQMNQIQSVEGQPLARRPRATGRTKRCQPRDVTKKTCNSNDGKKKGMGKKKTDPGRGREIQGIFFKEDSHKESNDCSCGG
In short: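 Standard radioactivity-based enzymatic kinase assays on a 131-kinase panel run by the Dundee profiling service; residual kinase activity recorded.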

[14] = biological target: Ribosomal protein S6 kinase beta-1 (Homo sapiens) (UniProt P23443); test: Inhibition of S6K1 assessed as residual activity at 1 uM
Ribosomal protein S6 kinase beta-1 (Homo sapiens), sequence (P23443 whole entry, looked up): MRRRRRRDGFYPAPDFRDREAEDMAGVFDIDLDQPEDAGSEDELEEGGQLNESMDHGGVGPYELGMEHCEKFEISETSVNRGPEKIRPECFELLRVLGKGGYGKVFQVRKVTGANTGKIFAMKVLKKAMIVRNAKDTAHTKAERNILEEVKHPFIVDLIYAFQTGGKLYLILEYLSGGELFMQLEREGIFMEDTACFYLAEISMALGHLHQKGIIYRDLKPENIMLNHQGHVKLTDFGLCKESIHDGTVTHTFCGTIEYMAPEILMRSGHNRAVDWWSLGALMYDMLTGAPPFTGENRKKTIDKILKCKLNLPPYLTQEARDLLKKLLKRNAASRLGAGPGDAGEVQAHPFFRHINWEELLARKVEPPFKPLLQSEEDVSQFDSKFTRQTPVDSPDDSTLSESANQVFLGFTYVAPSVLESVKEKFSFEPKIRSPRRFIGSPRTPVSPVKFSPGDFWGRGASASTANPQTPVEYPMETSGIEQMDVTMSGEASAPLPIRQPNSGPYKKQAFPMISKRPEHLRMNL

[15] = biological target: Cyclin-dependent kinase 2/cyclin A (Homo sapiens) (UniProt P24941+P20248+P78396); test: Inhibition of CDK2-Cyclin A assessed as residual activity at 10 uM; type: protein-complex assay
Plasma = test: AUClast in Swiss albino mouse plasma at 10 mg/kg, po; type: ADME, organism-based; design: dose 10 mg/kg, route oral, time 0 - last; settings: in vivo
In short: (§2)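 Male Swiss Albino mice, single dose given intravenously (1 mg/kg) or orally (10 mg/kg). Drug measured in plasma and brain, with AUClast taken for each. The brain/plasma ratio is based on AUClast, and oral bioavailability is derived from the IV and PO plasma data.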

[16] = biological target: STE20/SPS1-related proline-alanine-rich protein kinase (Homo sapiens) (UniProt Q9UEW8); test: Inhibition of STK39 assessed as residual activity at 10 uM relative to control
[17] = biological target: Atypical kinase COQ8B, mitochondrial (Homo sapiens) (UniProt Q96D53); test: Inhibition of ADCK4 assessed as residual activity at 10 uM relative to control
[18] = biological target: Death-associated protein kinase 2 (Homo sapiens) (UniProt Q9UIK4); test: Inhibition of DAPK2 assessed as residual activity at 10 uM relative to control; in short: as §1
Death-associated protein kinase 2 (Homo sapiens), sequence (Q9UIK4 whole entry, looked up): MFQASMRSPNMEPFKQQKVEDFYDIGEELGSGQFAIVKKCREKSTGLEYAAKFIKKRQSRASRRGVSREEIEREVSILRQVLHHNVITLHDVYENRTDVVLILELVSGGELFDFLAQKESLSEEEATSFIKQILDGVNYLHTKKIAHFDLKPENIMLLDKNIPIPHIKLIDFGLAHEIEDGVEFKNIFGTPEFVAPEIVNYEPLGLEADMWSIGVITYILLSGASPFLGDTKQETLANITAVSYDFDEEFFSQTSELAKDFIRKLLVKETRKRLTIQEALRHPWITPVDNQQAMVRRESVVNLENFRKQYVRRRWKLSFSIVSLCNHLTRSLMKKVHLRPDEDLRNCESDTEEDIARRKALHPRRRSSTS

Mus musculus [19] = test: Inhibition of LRRK2 in mouse assessed as inhibition of Ser935 autophosphorylation in kidney at 100 mg/kg, ip by immunoblot method; type: functional, organism-based; design: dose 100 mg/kg
Brain = test: AUClast in Swiss albino mouse brain at 1 mg/kg, iv; type: ADME, organism-based; design: dose 1 mg/kg, route intravenous, time 0 - last; settings: in vivo; in short: as §2
[20] = biological target: Tyrosine-protein kinase Fer (Homo sapiens) (UniProt P16591); test: Inhibition of FER assessed as residual activity at 10 uM relative to control
Tyrosine-protein kinase Fer (Homo sapiens), sequence (P16591 whole entry, looked up): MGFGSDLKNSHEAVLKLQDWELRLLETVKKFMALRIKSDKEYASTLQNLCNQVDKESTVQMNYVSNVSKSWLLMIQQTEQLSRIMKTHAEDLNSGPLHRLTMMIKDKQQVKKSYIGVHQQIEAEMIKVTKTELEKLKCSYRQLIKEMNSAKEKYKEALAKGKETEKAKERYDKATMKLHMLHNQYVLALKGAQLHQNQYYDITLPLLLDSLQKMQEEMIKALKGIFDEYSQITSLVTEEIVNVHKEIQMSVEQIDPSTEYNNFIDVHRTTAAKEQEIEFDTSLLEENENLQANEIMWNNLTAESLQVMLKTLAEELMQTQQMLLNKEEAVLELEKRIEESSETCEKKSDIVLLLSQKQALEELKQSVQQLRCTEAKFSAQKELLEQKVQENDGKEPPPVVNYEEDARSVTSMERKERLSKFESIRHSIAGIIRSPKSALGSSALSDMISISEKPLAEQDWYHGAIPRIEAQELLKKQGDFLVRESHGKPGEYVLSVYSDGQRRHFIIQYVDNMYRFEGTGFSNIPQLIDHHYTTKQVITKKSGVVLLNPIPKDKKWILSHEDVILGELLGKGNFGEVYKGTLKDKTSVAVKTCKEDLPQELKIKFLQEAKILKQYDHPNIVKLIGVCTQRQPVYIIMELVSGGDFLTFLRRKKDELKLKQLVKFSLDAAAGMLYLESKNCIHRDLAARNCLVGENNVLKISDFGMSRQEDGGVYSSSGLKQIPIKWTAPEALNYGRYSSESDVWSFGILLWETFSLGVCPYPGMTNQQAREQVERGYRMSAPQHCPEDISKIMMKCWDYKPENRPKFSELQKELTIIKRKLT

[21] = biological target: Cyclin-dependent kinase 18 (Homo sapiens) (UniProt Q07002); test: Inhibition of PCTK3 assessed as residual activity at 10 uM relative to control
Cyclin-dependent kinase 18 (Homo sapiens), sequence (Q07002 whole entry): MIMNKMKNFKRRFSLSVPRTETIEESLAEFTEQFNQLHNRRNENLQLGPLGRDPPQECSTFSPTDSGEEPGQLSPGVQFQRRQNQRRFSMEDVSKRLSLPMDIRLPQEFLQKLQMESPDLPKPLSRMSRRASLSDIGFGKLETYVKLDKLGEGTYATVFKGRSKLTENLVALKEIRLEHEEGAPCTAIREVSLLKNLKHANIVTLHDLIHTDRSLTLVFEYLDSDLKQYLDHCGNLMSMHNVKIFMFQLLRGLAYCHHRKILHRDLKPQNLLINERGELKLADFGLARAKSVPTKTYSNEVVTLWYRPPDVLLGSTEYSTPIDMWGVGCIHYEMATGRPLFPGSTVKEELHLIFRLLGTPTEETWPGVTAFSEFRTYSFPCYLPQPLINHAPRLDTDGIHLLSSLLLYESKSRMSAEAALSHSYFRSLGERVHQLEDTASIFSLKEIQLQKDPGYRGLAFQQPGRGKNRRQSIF

[22] = biological target: Dual serine/threonine and tyrosine protein kinase (Homo sapiens) (UniProt Q6XUX3); test: Inhibition of RIPK5 assessed as residual activity at 10 uM relative to control
[23] = Inhibition of AMPK assessed as residual activity at 10 uM

## O=C(Nc1cccnc1)c1cc(-c2ccnc(F)c2)ccc1OCc1ccccc1
[1]
  Activity: 65%
[2]
  Activity: 69%
[3]
  Activity: 103%
[4]
  Activity: 58%
[5]
  Activity: 52%
Mus musculus [6]
  inhibition: inactive
[7]
  Activity: 102%
[8]
  Activity: 69%
[9]
  Activity: 71%
[10]
  Activity: 120%
[11]
  Activity: 50%
[12]
  Activity: 58%
[13]
  Activity: 123%
[14]
  Activity: 101%
[15]
  Activity: 117%
Plasma
  AUClast: 635.3 ng·h/mL
[16]
  Activity: 63%
[17]
  Activity: 26%
[18]
  Activity: 69%
Mus musculus [19]
  inhibition: Active
Brain
  AUClast: 708.7 ng·h/mL
[20]
  Activity: 67%
[21]
  Activity: 58%
[22]
  Activity: 69%
[23]
  Activity: 90%
